From ChEMBL document CHEMBL3352222, “2-Hexylthio-β,γ-CH2-ATP is an effective and selective NTPDase2 inhibitor” (J Med Chem, 2014)

Columns and labels:
[1] = target: T1, NTPDase1 (ectonucleoside triphosphate diphosphohydrolase 1) (Homo sapiens, UniProt P49961); experiment: Stability assessed as human NTPDase1-mediated compound hydrolysis; format: ADME; conditions: human NTPDase1 enzyme, read-out: Drug degradation
T1 sequence (P49961 whole entry): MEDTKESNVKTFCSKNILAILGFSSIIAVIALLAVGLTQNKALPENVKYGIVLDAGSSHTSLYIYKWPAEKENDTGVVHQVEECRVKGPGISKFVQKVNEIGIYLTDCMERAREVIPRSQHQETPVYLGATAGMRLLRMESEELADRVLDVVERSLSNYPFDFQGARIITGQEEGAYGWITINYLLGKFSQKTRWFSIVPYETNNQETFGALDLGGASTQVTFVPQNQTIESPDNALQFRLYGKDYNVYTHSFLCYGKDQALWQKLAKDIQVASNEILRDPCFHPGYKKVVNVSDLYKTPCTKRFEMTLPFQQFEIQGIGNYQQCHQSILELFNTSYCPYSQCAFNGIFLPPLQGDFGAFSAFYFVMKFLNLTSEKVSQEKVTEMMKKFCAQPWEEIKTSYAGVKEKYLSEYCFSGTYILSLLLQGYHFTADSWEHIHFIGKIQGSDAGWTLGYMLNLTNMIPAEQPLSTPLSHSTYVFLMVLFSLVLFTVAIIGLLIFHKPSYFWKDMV
Procedure, shortened: (§1)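 Each analogue offered as substrate to recombinant human NTPDase (COS-7 transfected cell protein extracts) at 37 °C, pH 7.4 Ca2+/Tris medium, 15 min; Pi released measured by malachite green at 630 nm; hydrolysis expressed relative to ATP set as 100%; mean ± SD of three independent experiments, each in duplicate.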

[2] = target: T2, NTPDase2 (ectonucleoside triphosphate diphosphohydrolase 2) (Homo sapiens, UniProt Q9Y5L3); experiment: Stability assessed as human NTPDase2-mediated compound hydrolysis; format: ADME; conditions: human NTPDase2 enzyme, read-out: Drug degradation; procedure, shortened: as §1
T2 sequence (Q9Y5L3 whole entry): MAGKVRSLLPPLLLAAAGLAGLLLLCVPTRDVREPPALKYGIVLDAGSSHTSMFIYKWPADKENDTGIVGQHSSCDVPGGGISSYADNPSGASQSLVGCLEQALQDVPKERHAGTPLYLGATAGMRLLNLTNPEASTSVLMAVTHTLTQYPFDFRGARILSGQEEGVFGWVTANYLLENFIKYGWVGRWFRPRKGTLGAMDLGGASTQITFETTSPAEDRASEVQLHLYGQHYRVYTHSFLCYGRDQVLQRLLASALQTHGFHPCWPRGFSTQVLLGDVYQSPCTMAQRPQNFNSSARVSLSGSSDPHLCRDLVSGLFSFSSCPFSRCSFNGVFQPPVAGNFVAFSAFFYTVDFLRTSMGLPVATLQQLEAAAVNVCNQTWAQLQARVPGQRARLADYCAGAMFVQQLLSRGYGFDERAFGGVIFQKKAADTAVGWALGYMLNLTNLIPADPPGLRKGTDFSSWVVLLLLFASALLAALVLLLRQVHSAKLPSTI

[3] = target: T3, NTPDase3 (ectonucleoside triphosphate diphosphohydrolase 3) (Homo sapiens, UniProt O75355); experiment: Stability assessed as human NTPDase3-mediated compound hydrolysis; format: ADME; conditions: human NTPDase3 enzyme, read-out: Drug degradation; procedure, shortened: as §1
T3 sequence (O75355 whole entry): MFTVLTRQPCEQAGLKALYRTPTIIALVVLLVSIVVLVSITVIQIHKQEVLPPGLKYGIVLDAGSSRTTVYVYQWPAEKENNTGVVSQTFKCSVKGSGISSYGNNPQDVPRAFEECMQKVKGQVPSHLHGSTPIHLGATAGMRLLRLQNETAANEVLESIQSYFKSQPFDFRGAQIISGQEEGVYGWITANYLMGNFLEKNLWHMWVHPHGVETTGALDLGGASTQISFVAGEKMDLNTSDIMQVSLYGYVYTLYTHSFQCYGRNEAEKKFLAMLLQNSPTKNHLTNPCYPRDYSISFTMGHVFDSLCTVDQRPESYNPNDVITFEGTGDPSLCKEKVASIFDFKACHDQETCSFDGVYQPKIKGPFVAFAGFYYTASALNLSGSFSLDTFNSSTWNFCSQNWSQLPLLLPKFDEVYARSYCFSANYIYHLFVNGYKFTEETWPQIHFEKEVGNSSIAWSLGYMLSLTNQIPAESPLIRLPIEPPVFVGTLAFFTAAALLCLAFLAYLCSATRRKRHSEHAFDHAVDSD

[4] = target: T4, Ectonucleoside triphosphate diphosphohydrolase 2 (Homo sapiens) (UniProt Q9Y5L3); experiment: Inhibition of recombinant human NTPDase2 transfected in COS-7 cells using ATP substrate at 100 uM relative to control; format: cell-based
T4 sequence (whole entry): T2 sequence (Q9Y5L3 whole entry)
Procedure, shortened: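 Extracts of COS-7 cells expressing human NTPDase2, preincubated 3 min at 37 °C in 5 mM CaCl2/80 mM Tris pH 7.4; ATP and compound both 100 μM; stopped at 15 min with malachite green, Pi at 630 nm; ATP alone set as 100%; mean ± SD of three experiments in triplicate.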

[5] = target: T5, Ectonucleotide pyrophosphatase/phosphodiesterase family member 1 (Homo sapiens) (UniProt P22413); experiment: Inhibition of human NPP1 using pNP-TMP substrate relative to control; conditions: concentration not given here
T5 sequence (whole entry): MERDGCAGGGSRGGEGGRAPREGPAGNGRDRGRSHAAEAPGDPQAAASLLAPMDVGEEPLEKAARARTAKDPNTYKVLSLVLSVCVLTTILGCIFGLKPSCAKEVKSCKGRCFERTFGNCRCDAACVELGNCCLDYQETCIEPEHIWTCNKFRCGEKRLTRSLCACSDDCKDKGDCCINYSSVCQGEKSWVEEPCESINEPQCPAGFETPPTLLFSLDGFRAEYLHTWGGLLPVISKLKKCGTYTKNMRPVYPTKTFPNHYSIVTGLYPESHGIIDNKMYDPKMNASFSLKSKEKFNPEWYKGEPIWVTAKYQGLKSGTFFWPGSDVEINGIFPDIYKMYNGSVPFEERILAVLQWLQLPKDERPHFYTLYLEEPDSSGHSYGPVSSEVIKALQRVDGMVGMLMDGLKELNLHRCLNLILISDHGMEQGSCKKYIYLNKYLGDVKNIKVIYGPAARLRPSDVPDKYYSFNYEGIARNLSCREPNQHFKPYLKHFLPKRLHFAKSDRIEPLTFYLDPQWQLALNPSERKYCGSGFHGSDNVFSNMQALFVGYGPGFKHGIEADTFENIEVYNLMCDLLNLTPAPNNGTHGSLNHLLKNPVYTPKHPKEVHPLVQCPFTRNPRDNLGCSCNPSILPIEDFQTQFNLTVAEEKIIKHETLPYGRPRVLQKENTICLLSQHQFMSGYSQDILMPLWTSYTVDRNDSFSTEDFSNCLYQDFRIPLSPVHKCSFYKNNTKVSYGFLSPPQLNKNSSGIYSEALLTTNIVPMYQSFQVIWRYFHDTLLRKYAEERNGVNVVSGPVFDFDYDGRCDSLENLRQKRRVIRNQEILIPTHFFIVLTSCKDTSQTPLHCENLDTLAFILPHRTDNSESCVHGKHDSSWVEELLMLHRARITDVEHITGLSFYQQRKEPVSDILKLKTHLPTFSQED
Procedure, shortened: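 Extract of COS-7 cells transfected with human NPP1, preincubated 3 min at 37 °C in 1 mM CaCl2, 140 mM NaCl, 5 mM KCl, 50 mM Tris pH 8.5; started with 100 μM pNP-TMP, compound 100 μM; p-nitrophenol read at 410 nm after 15 min; activity without compound = 100%; mean ± SD, three experiments in triplicate.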

[6] = target: 5'-nucleotidase (Homo sapiens) (UniProt P21589); experiment: Inhibition of AMPase activity of human ecto-5'-nucleotidase using AMP substrate relative to control; conditions: concentration not given here
Chain of 5'-nucleotidase (Homo sapiens) (P21589 whole entry): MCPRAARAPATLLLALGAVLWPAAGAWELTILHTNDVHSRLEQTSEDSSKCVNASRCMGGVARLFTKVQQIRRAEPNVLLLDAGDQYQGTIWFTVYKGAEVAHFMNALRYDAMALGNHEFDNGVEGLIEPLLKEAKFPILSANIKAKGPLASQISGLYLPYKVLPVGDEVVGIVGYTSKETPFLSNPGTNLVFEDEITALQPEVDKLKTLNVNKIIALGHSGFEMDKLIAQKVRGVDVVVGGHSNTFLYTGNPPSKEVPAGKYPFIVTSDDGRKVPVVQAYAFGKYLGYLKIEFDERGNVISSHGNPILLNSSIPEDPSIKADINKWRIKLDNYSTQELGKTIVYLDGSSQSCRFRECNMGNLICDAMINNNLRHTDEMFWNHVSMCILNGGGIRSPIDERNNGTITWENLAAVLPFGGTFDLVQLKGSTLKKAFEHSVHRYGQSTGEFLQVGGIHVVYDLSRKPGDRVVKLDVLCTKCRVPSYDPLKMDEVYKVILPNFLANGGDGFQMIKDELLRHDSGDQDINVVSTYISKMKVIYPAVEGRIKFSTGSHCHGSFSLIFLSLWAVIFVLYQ
Procedure, shortened: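 Human ecto-5′-nucleotidase in protein extracts of transfected COS-7 cells; 3 min preincubation at 37 °C in 5 mM CaCl2/80 mM Tris pH 7.4 (or Tris-Ringer); started with 100 μM AMP, compound also 100 μM; stopped after 15 min with malachite green, Pi read at 630 nm; activity without compound set as 100%; mean ± SD, three experiments in triplicate.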

[7] = target: T6, Ectonucleoside triphosphate diphosphohydrolase 2 (Homo sapiens, UniProt Q9Y5L3); experiment: Inhibition of recombinant human NTPDase2 transfected in COS-7 cells using ATP substrate; format: cell-based
T6 sequence (Q9Y5L3 whole entry): T2 sequence (Q9Y5L3 whole entry)

[8] = Stability assessed as human compound hydrolysis; conditions: read-out: Drug degradation

What does the source list for `Nc1ncnc2c1nnn2[C@@H]1O[C@H](COP(=O)(O)OP(=O)(O)OP(=O)(O)O)[C@@H](O)[C@H]1O`?
metabolised [1]: 73%; metabolised [2]: 38.5%

For `CCCCCCSc1nc(N)c2ncn([C@@H]3O[C@H](COP(=O)(O)OP(=O)(O)CP(=O)(O)O)[C@@H](O)[C@H]3O)c2n1`, which metabolised [1] is on record?
The metabolised was 2.3%.

And the metabolised [2]?
Its metabolised is 2.8%.

What about the metabolised [3] of the same compound?
Its metabolised is 0.8%.

And the inhibition [4]?
Its inhibition is 70%.

What about the inhibition [5] of the same compound?
Its inhibition is over 50%.

What about the inhibition [6] of the same compound?
Its inhibition is 10%.

What about the IC50 [7] of the same compound?
The IC50 was 40 µM.

What about the Ki [7] of the same compound?
Its Ki is 21 µM.

Which metabolised [1] does the source give for `O=P(O)(O)OP(=O)(O)OP(=O)(O)OC[C@H]1O[C@@H](n2cnc3c(N(Cc4ccccc4)Cc4ccccc4)ncnc32)[C@H](O)[C@@H]1O` here?
The metabolised was 14%.

What about the metabolised [2] of the same compound?
The metabolised was 3%.

What about the metabolised [3] of the same compound?
Its metabolised is 8%.

And the inhibition [4]?
Its inhibition is 0%.

What about the metabolised [8] of the same compound?
The metabolised was 13%.

What does the source list for `CCCCCCSc1nc(N)c2nnn([C@@H]3O[C@H](COP(=O)(O)OP(=O)(O)OP(=O)(O)O)[C@@H](O)[C@H]3O)c2n1`?
metabolised [1]: 44%; metabolised [2]: 11.5%

What does the source list for `CN(C)c1ncnc2c1ncn2[C@@H]1O[C@H](COP(=O)(O)OP(=O)(O)OP(=O)(O)O)[C@@H](O)[C@H]1O`?
metabolised [1]: 74%; metabolised [2]: 73%

Which metabolised [1] does the source give for `O=P(O)(O)OC[C@H]1O[C@@H](n2cnc3c(N(Cc4ccccc4)Cc4ccccc4)ncnc32)[C@H](O)[C@@H]1O` here?
Its metabolised is 6%.

And the metabolised [2]?
Its metabolised is 3%.

And the metabolised [3]?
The metabolised was 10%.

What about the inhibition [4] of the same compound?
The inhibition was 10%.

And the metabolised [8]?
Its metabolised is 5%.

Which metabolised [1] does the source give for `CNc1ncnc2c1ncn2[C@@H]1O[C@H](COP(=O)(O)OP(=O)(O)OP(=O)(O)O)[C@@H](O)[C@H]1O` here?
The metabolised was 87%.

What about the metabolised [2] of the same compound?
Its metabolised is 77%.

For `CCN(CC)c1ncnc2c1ncn2[C@@H]1O[C@H](COP(=O)(O)OP(=O)(O)OP(=O)(O)O)[C@@H](O)[C@H]1O`, which metabolised [1] is on record?
Its metabolised is 22%.

What about the metabolised [2] of the same compound?
The metabolised was 0%.

And the metabolised [3]?
Its metabolised is 2%.

And the inhibition [4]?
Its inhibition is 42%.

What about the metabolised [8] of the same compound?
Its metabolised is 20%.

Which metabolised [1] does the source give for `CN(C)c1ncnc2c1ncn2[C@@H]1O[C@H](COP(=O)(O)O)[C@@H](O)[C@H]1O` here?
The metabolised was 0%.

What about the metabolised [2] of the same compound?
Its metabolised is 0%.

What about the metabolised [3] of the same compound?
Its metabolised is 4%.

What about the metabolised [8] of the same compound?
Its metabolised is 2%.
